Assay results from ChEMBL document CHEMBL2010794, “Discovery of nor-seco himbacine analogs as thrombin receptor antagonists” (Bioorg Med Chem Lett, 2012).
Activity calls are given as the source filed them. The calls are words filed in the database; no cut-off is given here.

Experiments:
[1] = target: T1, Proteinase-activated receptor 1 (Homo sapiens, UniProt P25116); assay: Displacement of [3H]haTRAP from human PAR1 after 1 hr by TopCount scintillation counting
T1 sequence (P25116 whole entry): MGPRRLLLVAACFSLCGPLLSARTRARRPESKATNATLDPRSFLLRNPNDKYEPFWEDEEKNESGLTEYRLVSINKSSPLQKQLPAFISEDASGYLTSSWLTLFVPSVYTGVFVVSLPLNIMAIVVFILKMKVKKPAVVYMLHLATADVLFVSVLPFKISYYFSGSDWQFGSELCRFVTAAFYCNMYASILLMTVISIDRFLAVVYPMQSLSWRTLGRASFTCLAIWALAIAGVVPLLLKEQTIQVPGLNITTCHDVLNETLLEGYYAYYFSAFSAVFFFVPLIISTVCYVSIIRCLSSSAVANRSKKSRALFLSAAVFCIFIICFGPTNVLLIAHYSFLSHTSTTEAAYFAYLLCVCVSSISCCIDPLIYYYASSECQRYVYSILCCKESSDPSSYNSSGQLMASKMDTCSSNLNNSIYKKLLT
Outline: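 PAR-1 receptors isolated from human platelets; competition binding against [³H]haTRAP radioligand; values expressed as IC₅₀ (nM).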

[2] = AUC (0 to 6 hrs) in rat at 10 mg/kg, po; format: ADME, organism-based; set-up: time < 6 hr, dose 10 mg/kg, route oral; conditions: plasma
Outline: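 Rats given a single 10 mg/kg oral dose in 0.4% methylcellulose; plasma levels followed up to 6 h; AUC from 0 to 6 h reported in ng h/mL.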

Cynomolgus monkey [3] = assay: Ex-vivo inhibition of PAR1 in cynomolgus monkey assessed as inhibition of haTRAP-induced platelet aggregation at 1 mg/kg, po by aggregometry; format: functional, organism-based; set-up: dose 1 mg/kg; conditions: Macaca fascicularis
Outline: (§1)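 Cynomolgus monkeys dosed orally in 20% PEG-HPBCD (hydrochloride salt for the 7a-hydroxy series); blood sampled at various times up to 24 h; haTRAP added to whole blood at 1 µM to trigger aggregation, measured by aggregometer; result given as % reduction in haTRAP-induced aggregation at the stated dose and time.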

Cynomolgus monkey [4] = assay: Ex-vivo inhibition of PAR1 in cynomolgus monkey assessed as inhibition of haTRAP-induced platelet aggregation at 1 mg/kg, po at 24 hrs by aggregometry; format: functional; conditions: Macaca fascicularis; outline: as §1
[5] = AUC (0 to 24 hrs) in cynomolgus monkey plasma at 1 mg/kg, po; format: ADME, organism-based, Macaca fascicularis; set-up: time < 24 hr, dose 1 mg/kg, route oral
Cynomolgus monkey [6] = assay: Ex-vivo inhibition of PAR1 in cynomolgus monkey assessed as inhibition of haTRAP-induced platelet aggregation at 3 mg/kg, po at 24 hrs by aggregometry; format: functional; conditions: Macaca fascicularis; outline: as §1
Cynomolgus monkey [7] = assay: Ex-vivo inhibition of PAR1 in cynomolgus monkey assessed as inhibition of haTRAP-induced platelet aggregation at 0.3 mg/kg, po by aggregometry; format: functional, organism-based; set-up: dose 0.3 mg/kg; conditions: Macaca fascicularis; outline: as §1

Compound | IC50 ([1]; read-out: IC50) [nM] | AUC(0-t) at 6 h [2] [ng·h/mL] | other results
CC[C@H]1[C@H](CCc2ccc(-c3cccc(C(F)(F)F)c3)cn2)[C@@H]2[C@@H](C)OC(=O)[C@@H]2C[C@@H]1C | 225 | – | –
CC[C@H]1[C@H](/C=C/c2ccc(-c3cccc(OC)c3)cn2)[C@@H]2[C@@H](C)OC(=O)[C@]2(O)C[C@@H]1C [listing 1 of 2 here] | – | – | inhibition (Cynomolgus monkey [3]): inactive
CC[C@H]1[C@H](/C=C/c2ccc(-c3cccc(C#N)c3)cn2)[C@@H]2[C@@H](C)OC(=O)[C@]2(O)C[C@@H]1C.Cl | – | – | inhibition in vivo at 1 mg/kg (Cynomolgus monkey [4]): 60%; AUC(0-t) at 24 h [5]: 6280 ng·h/mL
CC[C@H]1[C@H](/C=C/c2ccc(-c3cccnc3)cn2)[C@@H]2[C@@H](C)OC(=O)[C@]2(O)C[C@@H]1C [listing 1 of 2 here] | – | – | inhibition in vivo at 3 mg/kg (Cynomolgus monkey [6]): 45%
CC[C@H]1[C@H](/C=C/c2ccc(-c3ccccc3)cn2)[C@@H]2[C@@H](C)OC(=O)[C@]2(O)C[C@@H]1C | – | – | inhibition (Cynomolgus monkey [6]): Active; inhibition (Cynomolgus monkey [7]): Active
CC[C@H]1[C@H](/C=C/c2ccc(-c3ccc(C#N)cc3)cn2)[C@@H]2[C@@H](C)OC(=O)[C@]2(O)C[C@@H]1C | – | – | IC50 [1]: Not Active
CC[C@H]1[C@H](/C=C/c2ccc(-c3ccc(OC)cc3)cn2)[C@@H]2[C@@H](C)OC(=O)[C@]2(O)C[C@@H]1C | 451 | – | –
CC[C@H]1[C@H](/C=C/c2ccc(N3CCCC3)cn2)[C@@H]2[C@@H](C)OC(=O)[C@]2(O)C[C@@H]1C | 64 | 486 | –

Further lines, with some results ahead:

IC50 ([1]; read-out: IC50) [nM] | AUC(0-t) at 6 h [2] [ng·h/mL] | Compound | other results
45 | – | CC[C@H]1[C@H](/C=C/c2ccc(-c3cccc(C)c3)cn2)[C@@H]2[C@@H](C)OC(=O)[C@@H]2C[C@@H]1C | –
20 | 1080 | CC[C@H]1[C@H](/C=C/c2ccc(-c3cccc(C#N)c3)cn2)[C@@H]2[C@@H](C)OC(=O)[C@]2(O)C[C@@H]1C | –
4.6 | 397 | CC[C@H]1[C@H](/C=C/c2ccc(-c3ccsc3)cn2)[C@@H]2[C@@H](C)OC(=O)[C@]2(O)C[C@@H]1C | –
8.1 | 168 | CC[C@H]1[C@H](/C=C/c2ccc(-c3ccccc3OC)cn2)[C@@H]2[C@@H](C)OC(=O)[C@]2(O)C[C@@H]1C | –
22 | 852 | CC[C@H]1[C@H](/C=C/c2ccc(-c3ccccc3F)cn2)[C@@H]2[C@@H](C)OC(=O)[C@@H]2C[C@@H]1C | inhibition in vivo at 3 mg/kg (Cynomolgus monkey [6]): 45%
49 | 1900 | CC[C@H]1[C@H](/C=C/c2ccc(-c3cccnc3)cn2)[C@@H]2[C@@H](C)OC(=O)[C@]2(O)C[C@@H]1C [listing 2 of 2 here] | –
8.8 | 672 | CC[C@H]1[C@H](/C=C/c2ccc(-c3ccccc3)cn2)[C@@H]2[C@@H](C)OC(=O)[C@@H]2C[C@@H]1C | –
18 | 2440 | CC[C@H]1[C@H](/C=C/c2ccc(-c3cccc(OC)c3)cn2)[C@@H]2[C@@H](C)OC(=O)[C@]2(O)C[C@@H]1C [listing 2 of 2 here] | –
35 | 203 | CC[C@H]1[C@H](/C=C/c2ccc(-c3cccc(C)c3)cn2)[C@@H]2[C@@H](C)OC(=O)[C@]2(O)C[C@@H]1C | –
24 | – | CC[C@H]1[C@H](/C=C/c2ccc(-c3cccc(C(F)(F)F)c3)cn2)[C@@H]2[C@@H](C)OC(=O)[C@@H]2C[C@@H]1C | –
